Values joined by “and” are separate entries in the source; they are usually repeats but may differ in a detail not shown here. Equal values may be shown once.
Assays:
[1] = target: Vitamin D3 receptor (Homo sapiens) (UniProt P11473); assay: Increase in human VDR-mediated transcriptional activity in african green monkey COS7 cells after 24 hrs by luciferase assay
[2] = target: T1, Vitamin D3 receptor (Rattus norvegicus) (UniProt P13053); assay: Displacement of [3H]1-alpha,25-(OH)2D3 from rat recombinant VDR expressed in Escherichia coli BL21 (DE3)
T1 sequence (whole entry): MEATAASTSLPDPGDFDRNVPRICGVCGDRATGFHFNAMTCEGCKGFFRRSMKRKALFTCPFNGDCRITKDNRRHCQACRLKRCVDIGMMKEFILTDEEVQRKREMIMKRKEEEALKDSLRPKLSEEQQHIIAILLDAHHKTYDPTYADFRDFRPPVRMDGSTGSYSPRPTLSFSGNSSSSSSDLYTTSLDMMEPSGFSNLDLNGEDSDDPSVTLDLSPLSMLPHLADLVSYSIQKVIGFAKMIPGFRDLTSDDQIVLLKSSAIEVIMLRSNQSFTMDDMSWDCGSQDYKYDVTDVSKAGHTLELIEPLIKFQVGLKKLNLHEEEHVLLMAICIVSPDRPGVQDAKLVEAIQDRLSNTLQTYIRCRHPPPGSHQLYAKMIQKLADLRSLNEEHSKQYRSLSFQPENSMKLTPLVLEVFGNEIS
In short: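 Rat VDR-LBD lysate (sonicated cells) diluted ~1000-fold in 50 mM Tris pH 7.5 with 100 mM KCl, 5 mM DTT, 0.5% CHAPS and BSA 100 µg/mL. Ligand in EtOH preincubated 1 h at room temperature, then [3H]1α,25-(OH)2D3 (~5000 dpm) added for 18 h at 4 °C. Free ligand removed with dextran-coated charcoal, and bound fraction counted by scintillation. At least twice in duplicate.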

Bone marrow cell = assay: Effect on osteoclast formation in ddY mouse bone marrow cells co cultured with […] after 7 days
[3] = Mus musculus, ddY, Bone marrow cell, 168 h

SMILES	EC50 [1]	Activity [2]	also measured
[H][C@@]12CC=C([C@@H](C)SCC(O)(CC)CC)[C@@]1(C)CCC/C2=C\C=C1/C[C@@H](O)[C@@](C)(O)[C@H](O)C1 (stereo partly specified)	4.5 nM	–	–
CCC(O)(CC)CSC(C)C1=CCC2/C(=C/C=C3C[C@@H](O)C(=CCO)[C@H](O)C3)CCC[C@]12C (stereo partly specified) [listing 1 of 2 here]	0.026 nM	–	–
CCC(O)(CC)CCS[C@@H](C)C1=CC[C@H]2/C(=C/C=C3C[C@@H](O)C[C@H](O)C3)CCC[C@]12C	–	100%	–
CCC(O)(CC)CS[C@H](C)C1=CC[C@H]2/C(=C/C=C3C[C@@H](O)C(=CCO)[C@H](O)C3)CCC[C@]12C [listing 1 of 2 here]	0.2 nM	–	–
CCC(O)(CC)CS[C@H](C)C1=CC[C@H]2/C(=C/C=C3C[C@@H](O)C(C)(O)[C@H](O)C3)CCC[C@]12C (stereo partly specified)	–	12% and 0.5%	–
CCC(O)(CC)CS[C@@H](C)C1=CC[C@H]2/C(=C/C=C3C[C@@H](O)C[C@H](O)C3)CCC[C@]12C	–	60%	–
CCC(O)(CC)CCCS[C@@H](C)C1=CC[C@H]2/C(=C/C=C3C[C@@H](O)C[C@H](O)C3)CCC[C@]12C	–	100%	–
CCC(O)(CC)CS[C@H](C)C1=CC[C@H]2/C(=C/C=C3C[C@@H](O)C(=CCO)[C@H](O)C3)CCC[C@]12C [listing 2 of 2 here]	0.029 nM	–	–
[H][C@@]12CC=C([C@@H](C)SCC(O)(CC)CC)[C@@]1(C)CCC/C2=C\C=C1\C[C@@H](O)[C@@](C)(O)[C@H](O)C1 (stereo partly specified)	0.12 nM	–	–
CCC(O)(CC)CSC(C)C1=CCC2/C(=C/C=C3/C[C@@H](O)[C@](C)(O)[C@H](O)C3)CCC[C@]12C (stereo partly specified)	1.9 nM	–	–
CCC(O)(CC)CSC(C)C1=CCC2/C(=C/C=C3/C[C@@H](O)[C@H](OCCO)[C@H](O)C3)CCC[C@]12C (stereo partly specified)	0.027 nM	–	EC50 (Bone marrow cell; bone marrow cell): 0.04 nM
CCC(O)(CC)CCS[C@H](C)C1=CC[C@H]2/C(=C/C=C3C[C@@H](O)C[C@H](O)C3)CCC[C@]12C	–	4%	–
[H][C@@]12CC=C([C@@H](C)SCC(O)(CC)CC)[C@@]1(C)CCC/C2=C\C=C1\C[C@@H](O)[C@H](OCCO)[C@H](O)C1 (stereo partly specified)	0.115 nM	–	EC50 (Bone marrow cell; bone marrow cell): 0.43 nM
[H][C@@]12CC=C([C@@H](C)SCC(O)(CC)CC)[C@@]1(C)CCC/C2=C\C=C1/C[C@@H](O)[C@H](OCCO)[C@H](O)C1 (stereo partly specified)	0.024 nM	–	EC50 (Bone marrow cell; [3]): 0.22 nM
CCC(O)(CC)CSC(C)C1=CCC2/C(=C/C=C3\C[C@@H](O)[C@H](OCCO)[C@H](O)C3)CCC[C@]12C (stereo partly specified)	0.0021 nM	–	EC50 (Bone marrow cell; [3]): 0.035 nM
CCC(O)(CC)CSC(C)C1=CCC2/C(=C/C=C3C[C@@H](O)C(C)(O)[C@H](O)C3)CCC[C@]12C (stereo partly specified)	–	18% and 1%	–
CCC(O)(CC)CS[C@H](C)C1=CC[C@H]2/C(=C/C=C3C[C@@H](O)C[C@H](O)C3)CCC[C@]12C	–	6%	–
CCC(O)(CC)CSC(C)C1=CCC2/C(=C/C=C3\C[C@@H](O)[C@](C)(O)[C@H](O)C3)CCC[C@]12C (stereo partly specified)	0.017 nM	–	–
CCC(O)(CC)CCCS[C@H](C)C1=CC[C@H]2/C(=C/C=C3C[C@@H](O)C[C@H](O)C3)CCC[C@]12C	–	8%	–
CCC(O)(CC)CSC(C)C1=CCC2/C(=C/C=C3C[C@@H](O)C(=CCO)[C@H](O)C3)CCC[C@]12C (stereo partly specified) [listing 2 of 2 here]	0.085 nM	–	–
C=C1/C(=C\C=C2/CCC[C@]3(C)[C@@H]([C@H](C)CCCC(C)(C)O)CC[C@@H]23)C[C@@H](O)C[C@@H]1O [CALCITRIOL]	–	100%	EC50 (Bone marrow cell; [3]): 2 nM
